From ChEMBL document CHEMBL1765045, “Fine-tuning the selectivity of aldosterone synthase inhibitors: structure-activity and structure-selectivity insights from studies of heteroaryl substituted 1,2,5,6-tetrahydropyrrolo[3,2,1-ij]quinolin-4-one derivatives” (J Med Chem, 2011)

How the values were obtained:
[1] = biological target: T1, Cytochrome P450 11B2, mitochondrial (Homo sapiens, UniProt P19099); experiment: Inhibition of human CYP11B2 expressed in hamster V79 MZh cells assessed as conversion of [4-14C]-11-deoxycorticosterone substrate by HPTLC assay; assay type: cell-based
T1 sequence (P19099 whole entry): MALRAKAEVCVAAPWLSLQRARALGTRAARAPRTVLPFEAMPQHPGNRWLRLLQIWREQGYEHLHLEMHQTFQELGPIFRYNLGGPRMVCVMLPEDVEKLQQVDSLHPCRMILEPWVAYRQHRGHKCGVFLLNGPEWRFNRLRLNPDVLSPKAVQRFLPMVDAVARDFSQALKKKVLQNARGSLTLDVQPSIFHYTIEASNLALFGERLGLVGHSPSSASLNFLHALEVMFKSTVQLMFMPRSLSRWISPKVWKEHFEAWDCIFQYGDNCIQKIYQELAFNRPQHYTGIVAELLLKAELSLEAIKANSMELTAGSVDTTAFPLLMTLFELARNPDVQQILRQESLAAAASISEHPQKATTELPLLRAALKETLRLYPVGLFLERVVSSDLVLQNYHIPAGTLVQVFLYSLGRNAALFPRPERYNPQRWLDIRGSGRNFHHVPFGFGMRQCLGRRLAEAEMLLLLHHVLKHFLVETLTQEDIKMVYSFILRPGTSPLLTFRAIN
In short: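 Hamster V79 MZh fibroblasts expressing human CYP11B2 incubated with [4-14C]-11-deoxycorticosterone (100 nM) and inhibitor at ≥3 concentrations; reaction stopped with ethyl acetate, steroids extracted after shaking and centrifugation (10000g, 2 min). Substrate conversion read by HPTLC with phosphoimaging.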

[2] = biological target: T1, Cytochrome P450 11B2, mitochondrial; experiment: Inhibition of human CYP11B2 expressed in hamster V79 MZh cells assessed as conversion of [4-14C]-11-deoxycorticosterone substrate at 500 nM by HPTLC assay; assay type: cell-based; conditions: V79MZh
In short: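 V79 MZh cells expressing human CYP11B2 given [4-14C]-11-deoxycorticosterone, 100 nM, with inhibitor at a single 500 nM concentration. Ethyl acetate extraction, then HPTLC/phosphoimager readout of conversion. Percent inhibition is the mean of at least three experiments.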

[3] = biological target: T2, Cytochrome P450 11B1, mitochondrial (Homo sapiens, UniProt P15538); experiment: Inhibition of human CYP11B1 expressed in hamster V79 MZh cells assessed as conversion of [4-14C]-11-deoxycorticosterone substrate by HPTLC assay; assay type: cell-based
T2 sequence (P15538 whole entry): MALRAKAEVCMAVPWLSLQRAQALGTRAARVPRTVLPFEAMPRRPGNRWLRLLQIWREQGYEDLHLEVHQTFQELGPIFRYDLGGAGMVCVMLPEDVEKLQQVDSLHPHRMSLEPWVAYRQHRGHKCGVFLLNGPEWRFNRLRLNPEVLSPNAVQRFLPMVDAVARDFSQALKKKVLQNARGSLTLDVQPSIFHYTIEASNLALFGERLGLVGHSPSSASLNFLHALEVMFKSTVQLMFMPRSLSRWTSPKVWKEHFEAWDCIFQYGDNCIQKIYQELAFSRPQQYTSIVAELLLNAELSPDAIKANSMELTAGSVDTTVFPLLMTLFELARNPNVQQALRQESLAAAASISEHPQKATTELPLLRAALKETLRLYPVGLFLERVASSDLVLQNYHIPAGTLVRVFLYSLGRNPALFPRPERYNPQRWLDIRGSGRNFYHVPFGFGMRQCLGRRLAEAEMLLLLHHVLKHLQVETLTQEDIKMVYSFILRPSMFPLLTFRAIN
In short: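 V79 MZh hamster fibroblasts stably expressing human CYP11B1 or CYP11B2 incubated with [4-14C]-11-deoxycorticosterone, 100 nM, plus inhibitor at ≥3 concentrations. Reaction stopped with ethyl acetate, steroids extracted into the organic phase, and substrate conversion quantified by HPTLC with phosphoimaging. IC50 is the mean of at least three experiments.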

Homo sapiens = organism: Homo sapiens; experiment: Selectivity ratio of IC50 for human CYP11B1 to IC50 for human CYP11B2
In short: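 Ratio of IC50 values from V79 MZh cell assays for human CYP11B1 and CYP11B2, IC50 CYP11B1/IC50 CYP11B2. Both assays used [4-14C]-11-deoxycorticosterone, 100 nM, inhibitor at ≥3 concentrations and HPTLC/phosphoimager readout of conversion.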

CYP3A4 [4] = biological target: T3, CYP3A4 (Homo sapiens, UniProt P08684); experiment: Inhibition of human CYP3A4 expressed in baculovirus-infected insect microsomes at 10 uM; assay type: ADME, Microsome
T3 sequence (P08684 whole entry): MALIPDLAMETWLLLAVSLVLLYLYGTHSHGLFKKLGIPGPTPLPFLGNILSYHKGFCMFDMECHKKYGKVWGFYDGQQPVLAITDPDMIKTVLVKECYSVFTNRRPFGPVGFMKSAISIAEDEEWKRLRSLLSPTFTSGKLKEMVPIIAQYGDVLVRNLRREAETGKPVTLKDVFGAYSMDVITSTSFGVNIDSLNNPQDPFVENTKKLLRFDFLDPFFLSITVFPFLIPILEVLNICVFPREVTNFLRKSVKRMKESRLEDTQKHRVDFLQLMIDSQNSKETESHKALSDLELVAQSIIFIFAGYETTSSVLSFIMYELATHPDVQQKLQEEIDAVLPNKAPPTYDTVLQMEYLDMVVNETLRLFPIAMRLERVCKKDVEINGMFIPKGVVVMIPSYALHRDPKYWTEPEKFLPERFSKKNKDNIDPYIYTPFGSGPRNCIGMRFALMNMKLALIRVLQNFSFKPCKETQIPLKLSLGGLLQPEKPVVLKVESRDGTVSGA
In short: (§1)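 Recombinant human CYP1A2, 2B6, 2C9, 2C19, 2D6 or 3A4 in baculovirus-infected insect microsomes (Supersomes), run per manufacturer's protocol. Inhibitor at 1 and 10 μM; percent inhibition is the mean of two experiments.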

CYP3A4 [5] = biological target: T3, CYP3A4; experiment: Inhibition of human CYP3A4 expressed in baculovirus-infected insect microsomes at 1 uM; assay type: ADME, Microsome; in short: as §1
CYP2C19 [6] = biological target: T4, CYP2C19 (Homo sapiens, UniProt P33261); experiment: Inhibition of human CYP2C19 expressed in baculovirus-infected insect microsomes at 10 uM; assay type: ADME, Microsome; in short: as §1
T4 sequence (P33261 whole entry): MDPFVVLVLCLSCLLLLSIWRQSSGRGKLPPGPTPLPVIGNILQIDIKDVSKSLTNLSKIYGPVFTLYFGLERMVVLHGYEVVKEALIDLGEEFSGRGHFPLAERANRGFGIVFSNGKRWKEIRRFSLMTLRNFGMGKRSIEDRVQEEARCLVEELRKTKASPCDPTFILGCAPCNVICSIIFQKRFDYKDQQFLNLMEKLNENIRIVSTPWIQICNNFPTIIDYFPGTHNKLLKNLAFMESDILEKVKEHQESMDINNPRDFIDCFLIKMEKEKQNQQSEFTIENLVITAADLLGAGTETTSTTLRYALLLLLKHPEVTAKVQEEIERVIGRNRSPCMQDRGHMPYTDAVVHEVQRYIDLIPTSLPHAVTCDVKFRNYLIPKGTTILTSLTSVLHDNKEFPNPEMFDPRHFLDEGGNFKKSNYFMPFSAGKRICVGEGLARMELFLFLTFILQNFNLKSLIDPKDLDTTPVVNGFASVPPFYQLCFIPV

CYP2C19 [7] = biological target: T4, CYP2C19; experiment: Inhibition of human CYP2C19 expressed in baculovirus-infected insect microsomes at 1 uM; assay type: ADME, Microsome; in short: as §1
CYP2C9 [8] = biological target: T5, CYP2C9 (Homo sapiens, UniProt P11712); experiment: Inhibition of human CYP2C9 expressed in baculovirus-infected insect microsomes at 10 uM; assay type: ADME, Microsome; in short: as §1
T5 sequence (P11712 whole entry): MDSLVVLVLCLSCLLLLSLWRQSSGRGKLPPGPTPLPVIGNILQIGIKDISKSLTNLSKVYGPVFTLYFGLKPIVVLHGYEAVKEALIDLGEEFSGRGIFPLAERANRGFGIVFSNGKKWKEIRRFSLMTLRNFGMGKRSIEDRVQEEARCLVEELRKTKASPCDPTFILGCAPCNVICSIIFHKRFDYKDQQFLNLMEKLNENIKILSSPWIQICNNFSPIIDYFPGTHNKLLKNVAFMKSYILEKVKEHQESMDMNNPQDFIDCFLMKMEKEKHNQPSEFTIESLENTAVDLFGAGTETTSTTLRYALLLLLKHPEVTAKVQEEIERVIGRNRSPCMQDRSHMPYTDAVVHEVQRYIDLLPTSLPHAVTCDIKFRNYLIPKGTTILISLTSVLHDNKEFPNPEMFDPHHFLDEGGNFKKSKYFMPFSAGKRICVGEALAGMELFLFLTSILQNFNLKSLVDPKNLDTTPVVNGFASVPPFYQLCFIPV

CYP2C9 [9] = biological target: T5, CYP2C9; experiment: Inhibition of human CYP2C9 expressed in baculovirus-infected insect microsomes at 1 uM; assay type: ADME, Microsome; in short: as §1
CYP1A2 [10] = biological target: T6, CYP1A2 (Homo sapiens, UniProt P05177); experiment: Inhibition of human CYP1A2 expressed in baculovirus-infected insect microsomes at 10 uM; assay type: ADME, Microsome; in short: as §1
T6 sequence (P05177 whole entry): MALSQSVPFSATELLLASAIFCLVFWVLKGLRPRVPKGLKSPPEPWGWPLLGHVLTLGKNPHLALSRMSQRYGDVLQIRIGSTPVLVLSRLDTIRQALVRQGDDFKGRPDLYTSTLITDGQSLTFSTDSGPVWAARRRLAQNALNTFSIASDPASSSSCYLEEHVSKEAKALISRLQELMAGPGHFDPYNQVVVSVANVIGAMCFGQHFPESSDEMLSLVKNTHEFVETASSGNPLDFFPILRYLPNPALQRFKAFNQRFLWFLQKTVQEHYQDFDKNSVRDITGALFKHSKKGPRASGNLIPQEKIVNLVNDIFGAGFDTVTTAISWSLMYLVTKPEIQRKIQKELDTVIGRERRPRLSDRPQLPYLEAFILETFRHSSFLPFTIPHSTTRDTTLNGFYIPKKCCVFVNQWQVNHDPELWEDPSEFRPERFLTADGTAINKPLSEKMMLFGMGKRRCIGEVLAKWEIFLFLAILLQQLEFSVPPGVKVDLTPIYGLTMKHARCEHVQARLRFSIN

CYP1A2 [11] = biological target: T6, CYP1A2; experiment: Inhibition of human CYP1A2 expressed in baculovirus-infected insect microsomes at 1 uM; assay type: ADME, Microsome; in short: as §1
CYP17 = biological target: T7, CYP17 (Homo sapiens, UniProt P05093); experiment: Inhibition of human CYP17 expressed in Escherichia coli using progesterone substrate at 2 uM; conditions: recombinant human CYP17 expressed in Escherichia coli, probe progesterone
T7 sequence (P05093 whole entry): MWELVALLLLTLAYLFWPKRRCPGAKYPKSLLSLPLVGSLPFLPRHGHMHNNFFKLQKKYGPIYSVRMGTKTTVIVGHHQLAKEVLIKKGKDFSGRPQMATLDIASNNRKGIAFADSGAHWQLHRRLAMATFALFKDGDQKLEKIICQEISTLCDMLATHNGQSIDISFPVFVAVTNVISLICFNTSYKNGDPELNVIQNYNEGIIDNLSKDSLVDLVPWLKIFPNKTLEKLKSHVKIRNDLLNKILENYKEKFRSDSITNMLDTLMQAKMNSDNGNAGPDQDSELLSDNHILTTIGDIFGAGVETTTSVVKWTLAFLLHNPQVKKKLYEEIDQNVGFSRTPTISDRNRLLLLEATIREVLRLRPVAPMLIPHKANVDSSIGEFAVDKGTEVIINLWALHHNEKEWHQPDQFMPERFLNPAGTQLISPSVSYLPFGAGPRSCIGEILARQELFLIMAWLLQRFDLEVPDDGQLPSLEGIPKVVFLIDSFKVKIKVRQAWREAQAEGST
In short: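 50000g sediment of E. coli homogenate recombinantly expressing human CYP17. Progesterone substrate at 25 μM, inhibitor tested at 2 μM.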

| SMILES | IC50 [1] [nM] | inhibition at 0.5 µM [2] [%] | IC50 [3] [nM] | inhibition at 2 µM (CYP17) [%] | further results |
| --- | --- | --- | --- | --- | --- |
| O=C1CCc2cc(-c3cncc(-c4cccc(OC(F)(F)F)c4)c3)cc3c2N1CC3 | 16 | 92 | 2060 | – | – |
| CCOc1cncc(-c2cc3c4c(c2)CCN4C(=O)CC3)c1 | 1 | 92 | 158 | – | Ratio IC50 (Homo sapiens): 158 |
| COc1cncc(-c2cc3c4c(c2)CCC(=O)N4CCC3)c1 | 0.9 | 95 | 545 | < 5 | inhibition at 10 µM (CYP3A4 [4]): 24%; inhibition at 1 µM (CYP3A4 [5]): 12%; inhibition at 10 µM (CYP2C19 [6]): 61%; inhibition at 1 µM (CYP2C19 [7]): 11%; inhibition at 10 µM (CYP2C9 [8]): 63%; inhibition at 1 µM (CYP2C9 [9]): 34%; inhibition at 10 µM (CYP1A2 [10]): 87%; inhibition at 1 µM (CYP1A2 [11]): 47% |
| O=C1CCc2cc(-c3cncc(-c4ccccc4)c3)cc3c2N1CC3 | 1.3 | 97 | 58 | – | Ratio IC50 (Homo sapiens): 45 |
| COc1ccc(-c2cncc(-c3cc4c5c(c3)CCN5C(=O)CC4)c2)cc1 | 1.4 | 95 | 21 | – | – |
| O=C1CCc2cc(-n3ccnc3)cc3c2N1CC3 | 89 | 87 | 2080 | – | – |
| O=C1CCc2cc(-c3ccncc3)cc3c2N1CC3 | – | 7 | – | – | – |
| O=C1CCc2cc(-c3cncc4ccccc34)cc3c2N1CCC3 | 0.2 | 95 | 34 | 5 | Ratio IC50 (Homo sapiens): 170; inhibition at 10 µM (CYP3A4 [4]): < 5%; inhibition at 1 µM (CYP3A4 [5]): < 5%; inhibition at 10 µM (CYP2C19 [6]): 96%; inhibition at 1 µM (CYP2C19 [7]): 67%; inhibition at 10 µM (CYP2C9 [8]): 97%; inhibition at 1 µM (CYP2C9 [9]): 73%; inhibition at 10 µM (CYP1A2 [10]): 63%; inhibition at 1 µM (CYP1A2 [11]): 24% |
| O=C1CCc2cc(-c3cncnc3)cc3c2N1CC3 | 56 | 81 | 28500 | 5 | – |
| CC(C)Oc1cncc(-c2cc3c4c(c2)CCN4C(=O)CC3)c1 | 2.2 | 96 | 103 | – | – |
| S=C1CCc2cc(-c3cccnc3)cc3c2N1CC3 | 1.2 | 96 | 333 | 11 | – |
| O=C1CCc2cc(-c3cncc(C(F)(F)F)c3)cc3c2N1CC3 | 5.9 | 96 | 141 | – | – |
| O=C1CCc2cc(-c3cncc(O)c3)cc3c2N1CC3 | 4.3 | 94 | 2040 | – | – |
| CC1(C)CC(=O)N2CCc3cc(-c4cccnc4)cc1c32 | – | 48 | – | – | – |
| O=C1CCc2cc(-c3cncc(F)c3)cc3c2N1CC3 | 4.4 | 97 | 1290 | < 5 | – |
| COc1ccccc1-c1cncc(-c2cc3c4c(c2)CCN4C(=O)CC3)c1 | 2.4 | 86 | 128 | – | – |
| O=C1CCc2cc(-c3cncc4ccccc34)cc3c2N1CC3 | 0.2 | 98 | 13 | 6 | – |

Further lines, with some results ahead:

| IC50 [1] [nM] | inhibition at 0.5 µM [2] [%] | IC50 [3] [nM] | inhibition at 2 µM (CYP17) [%] | SMILES | further results |
| --- | --- | --- | --- | --- | --- |
| 0.9 | 96 | 40 | – | O=C1CCc2cc(-c3cncc(-c4ccc(F)cc4)c3)cc3c2N1CC3 | – |
| 4.6 | 86 | 1370 | < 5 | COc1cccc(-c2cncc(-c3cc4c5c(c3)CCN5C(=O)CC4)c2)c1 | Ratio IC50 (Homo sapiens): 299 |
| 3.6 | 80 | 183 | – | O=C1CCc2cc(-c3cncc(-c4cc(F)ccc4F)c3)cc3c2N1CC3 | – |
| 2.3 | 89 | 496 | < 5 | O=C1CCc2cc(-c3cncc(-c4ccc(F)c(F)c4)c3)cc3c2N1CC3 | – |
| 1.2 | 92 | 44 | – | O=C1CCc2cc(-c3cncc(-c4cccc(O)c4)c3)cc3c2N1CC3 | – |
| 0.7 | 92 | 43 | – | O=C1CCc2cc(-c3cncc(-c4ccccc4F)c3)cc3c2N1CC3 | Ratio IC50 (Homo sapiens): 61 |
| 18 | 81 | 1750 | – | O=C1CCc2cc(-c3cncc(-c4cc(F)cc(F)c4)c3)cc3c2N1CC3 | – |
| 33 | 80 | 4650 | – | O=C1CCc2cc(-c3cncc(-c4cccc(C(F)(F)F)c4)c3)cc3c2N1CC3 | – |
